“Also recorded” adds a separate entry of the source. Values belong to the compound of their own block, whether it stands above or below them.
Legend:
[1] = test system: STAT5:STAT5 homodimers; type: biochemical; details: 10 µM, MGFe probe (Fig. S6)
[2] = target: T1, STAT1:STAT1 homodimers (Mus musculus, UniProt P42225); type: biochemical; details: 10 µM, MGFe probe (Fig. S6)
T1 sequence (P42225 2-749 limits assumed): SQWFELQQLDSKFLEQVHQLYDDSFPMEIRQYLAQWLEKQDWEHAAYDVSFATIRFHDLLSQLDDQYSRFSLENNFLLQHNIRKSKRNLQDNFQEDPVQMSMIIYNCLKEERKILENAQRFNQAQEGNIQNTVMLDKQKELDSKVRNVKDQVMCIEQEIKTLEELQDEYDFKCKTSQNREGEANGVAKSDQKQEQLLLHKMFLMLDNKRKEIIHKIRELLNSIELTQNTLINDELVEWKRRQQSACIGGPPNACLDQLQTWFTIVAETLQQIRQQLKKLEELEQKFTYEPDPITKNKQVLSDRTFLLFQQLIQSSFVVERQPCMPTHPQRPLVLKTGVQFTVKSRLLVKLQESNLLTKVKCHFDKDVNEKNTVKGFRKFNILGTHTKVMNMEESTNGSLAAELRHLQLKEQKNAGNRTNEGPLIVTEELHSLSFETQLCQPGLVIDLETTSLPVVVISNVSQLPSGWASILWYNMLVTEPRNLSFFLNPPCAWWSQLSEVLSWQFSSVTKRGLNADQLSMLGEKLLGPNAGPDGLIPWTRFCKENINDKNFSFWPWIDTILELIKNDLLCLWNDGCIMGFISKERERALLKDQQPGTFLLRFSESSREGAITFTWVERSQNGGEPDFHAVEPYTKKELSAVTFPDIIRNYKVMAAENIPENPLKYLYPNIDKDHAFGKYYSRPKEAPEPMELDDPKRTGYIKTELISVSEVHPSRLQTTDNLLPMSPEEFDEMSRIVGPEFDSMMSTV

[3] = test system: MCF-7 cells; test: Cell growth by trypan blue exclusion/phase-contrast microscopy, MCF-7; type: cell-based, human; details: 2 μM
Summary of the method: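 Cells cultured in 6-well plates and treated once with 2 μM test compound. Every 24 h (up to 96 h), cells were harvested and viable cells counted by trypan blue exclusion under phase-contrast microscopy. Counts were plotted against treatment duration. Cells were grown in DMEM with 10% heat-inactivated FBS.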

[4] = test system: MDA-MB-231 cells; test: Clonogenic; type: cell-based, human; details: treated once
Summary of the method: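 Cells were seeded as single-cell cultures at 250 cells per well. They were treated once the next day with test compound at 0–1 μM and cultured until large colonies were visible. Colonies were stained with crystal violet for 4 h and photographed. Data came from three independent determinations.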

[5] = test system: MDA-MB-231 or MDA-MB-468 cells; test: Cell viability/growth of breast cancer cells harboring active STAT3; type: cell-based, human; details: for viability, anchorage-dependent and independent growth, and colony formation: at 1 μM or less; for activity against breast cancer cells: up to 10 μM
[6] = test system: pY705STAT3; test: Immunoblotting for pY705STAT3 in treated breast cancer cells; type: cell-based, human; details: 1–5 μM, 0–24 h (BBI-608 0.5–5 μM, 2–3 h)
Summary of the method: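 Controls received 0.05% DMSO. Equal-protein RIPA whole-cell lysates were immunoblotted for pY705STAT3, STAT3 and tubulin. Results came from two to three independent determinations.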

[7] = test system: STAT3 DNA-binding activity in MDA-MB-468 cells; test: Constitutive STAT3 DNA-binding activity in treated breast cancer cells; type: cell-based, human; details: for earliest time of inhibition of STAT3 DNA-binding activity in cells: MDA-MB-468; for constitutive STAT3 DNA-binding activity in cells: cells treated with 1–5 μM (BBI-608 0.5–5 μM, 2–3 h)
Summary of the method: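 MDA-MB-468 cells were treated with 5 μM test compound for 1–3 h; controls received 0.05% DMSO. Nuclear extracts of equal total protein were incubated with 33P-labelled hSIE probe (c-fos m67 variant) for 30 min at 30 °C. STAT3:DNA complexes were then resolved by EMSA. Results came from two to three independent determinations.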

[8] = test system: MDA-MB-231 cells; test: Cell growth by trypan blue exclusion/phase-contrast microscopy, MDA-MB-231; type: cell-based, human; details: 2 μM
[9] = test system: MDA-MB-231 cells; test: CyQuant cell viability assay, MDA-MB-231; type: cell-based; details: Homo sapiens, MDA-MB-231, 72 h, read-out: Cell viability EC50 MDA-MB-231
[10] = target: STAT3 (Mus musculus, UniProt P42227); type: biochemical; details: for direct effect on STAT3 activity in the DNA-binding assay/EMSA: up to 10 μM
[11] = test system: MCF-10A cells; test: CyQuant cell viability assay, MCF-10A; type: cell-based; details: Homo sapiens, 72 h, read-out: Cell viability EC50 MCF-10A
Summary of the method: (§1)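 Cells in 96-well plates were treated with test compound over a range of concentrations for 72 h, then assayed with CyQuant. Viability was normalised to control as % and plotted against concentration to derive EC50. Media: MCF-10A in DMEM/F12 with 5% horse serum, EGF, insulin and hydrocortisone; other lines in DMEM with 10% heat-inactivated FBS.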

[12] = cited from earlier work
[13] = test system: MCF-7 cells; test: CyQuant cell viability assay, MCF-7; type: cell-based, human
Summary of the method: as §1

[14] = test system: MDA-MB-468 cells; test: CyQuant cell viability assay, MDA-MB-468; type: cell-based; details: Homo sapiens, MDA-MB-468, 72 h, read-out: Cell viability EC50 MDA-MB-468
Summary of the method: as §1

STAT3, sequence (P42227 2-770 limits assumed): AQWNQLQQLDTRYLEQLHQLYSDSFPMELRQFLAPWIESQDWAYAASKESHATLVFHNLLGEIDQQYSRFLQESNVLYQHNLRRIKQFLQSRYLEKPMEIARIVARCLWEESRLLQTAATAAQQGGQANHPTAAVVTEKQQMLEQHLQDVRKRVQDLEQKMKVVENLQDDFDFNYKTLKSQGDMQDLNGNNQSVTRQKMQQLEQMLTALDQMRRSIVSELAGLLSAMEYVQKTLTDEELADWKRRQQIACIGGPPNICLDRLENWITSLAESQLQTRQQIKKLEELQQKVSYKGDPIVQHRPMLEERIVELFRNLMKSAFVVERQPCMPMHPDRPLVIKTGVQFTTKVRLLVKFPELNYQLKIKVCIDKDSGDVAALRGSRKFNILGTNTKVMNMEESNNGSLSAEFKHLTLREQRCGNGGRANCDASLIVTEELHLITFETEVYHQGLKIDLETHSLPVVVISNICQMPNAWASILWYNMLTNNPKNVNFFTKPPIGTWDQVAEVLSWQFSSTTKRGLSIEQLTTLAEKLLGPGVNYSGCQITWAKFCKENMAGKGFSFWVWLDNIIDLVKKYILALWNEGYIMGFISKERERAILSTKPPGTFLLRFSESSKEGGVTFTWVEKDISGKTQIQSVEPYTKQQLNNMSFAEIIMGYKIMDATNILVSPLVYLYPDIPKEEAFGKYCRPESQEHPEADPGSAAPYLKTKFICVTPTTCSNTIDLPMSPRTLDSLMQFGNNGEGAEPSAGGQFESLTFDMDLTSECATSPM

SMILES: O=C(O)c1ccc(N(Cc2ccc(C3CCCCC3)nc2)C(=O)[C@H]2CCN2S(=O)(=O)c2c(F)c(F)c(F)c(F)c2F)cc1O [Compound 5m]
effect on DNA-binding activity of STAT5:STAT5 homodimers [1]: minimal effect
effect on DNA-binding activity of STAT1:STAT1 homodimers [2]: minimal effect

SMILES: O=C(O)c1ccc(N(Cc2ccc(C3CCCC3)cc2)C(=O)[C@H]2CCN2S(=O)(=O)c2c(F)c(F)c(F)c(F)c2F)cc1O [Compound 5e]
effect on DNA-binding activity of STAT5:STAT5 homodimers [1]: minimal effect
effect on DNA-binding activity of STAT1:STAT1 homodimers [2]: minimal effect

SMILES: COC(=O)c1ccc(N(Cc2cnc(C3CCCCC3)cn2)C(=O)[C@H]2CCN2S(=O)(=O)c2c(F)c(F)c(F)c(F)c2F)c(F)c1 [Compound 7e]
inhibition of colony formation ([4]; 0.5 μM): minimal to moderate inhibition of colony formation
inhibition of colony formation ([4]; 1 μM): near-complete inhibition
viability, anchorage-dependent and independent growth, and colony formation [5]: strongly inhibited

SMILES: CC(=O)c1cc2c(o1)C(=O)c1ccccc1C2=O [napabucasin, reference compound]
pY705STAT3 in breast cancer cells [6]: weak to moderate effects
constitutive STAT3 DNA-binding activity in cells [7]: weak to moderate effects
direct effect on STAT3 activity in the DNA-binding assay/EMSA [10]: minimal direct effect

SMILES: COC(=O)c1ccc(N(Cc2ccc(C3CCCCC3)nc2)C(=O)[C@H]2CCN2S(=O)(=O)c2c(F)c(F)c(F)c(F)c2F)cc1O [Compound 7c]
EC50 [11]: 3.6 µM

SMILES: O=C(O)c1ccc(N(Cc2ccc(C3CCCCC3)cc2)C(=O)[C@H]2CCN2S(=O)(=O)c2c(F)c(F)c(F)c(F)c2F)cc1O [Compound 5a, (R)-4-(N-(4-cyclohexylbenzyl)-1-((perfluorophenyl)sulfonyl)azetidine-2-carboxamido)-2-hydroxybenzoic acid]
activity against breast cancer cells [5]: no activity

SMILES: CN(CC(=O)N(Cc1ccc(C2CCCCC2)cc1)c1ccc(C(=O)NO)cc1)S(=O)(=O)c1c(F)c(F)c(F)c(F)c1F [SH5-07]
cellular activities of parent lead compounds [12]: 3.8 µM

SMILES: O=C(NO)c1ccc(N(Cc2ccc(C3CCCCC3)cn2)C(=O)[C@H]2CCN2S(=O)(=O)c2c(F)c(F)c(F)c(F)c2F)c(F)c1 [Compound 8l]
activity against breast cancer cells [5]: weakly active

SMILES: COc1ccc(S(=O)(=O)Nc2cc(-c3c(O)ccc4ccccc34)c(O)c3ccccc23)cc1 [Compound C188-9]
stronger activity against MCF-7 than MDA-MB-231 [13]: 2 fold
direct effect on STAT3 activity in the DNA-binding assay/EMSA [10]: minimal direct effect

SMILES: O=C(O)c1ccc(N(Cc2ccc(C3CCOCC3)cc2)C(=O)[C@H]2CCN2S(=O)(=O)c2c(F)c(F)c(F)c(F)c2F)cc1O [Compound 5g]
effect on DNA-binding activity of STAT5:STAT5 homodimers [1]: minimal effect
effect on DNA-binding activity of STAT1:STAT1 homodimers [2]: minimal effect

SMILES: O=C(O)c1ccc(N(Cc2ccc(C3CCCCC3)cc2)C(=O)C2CN(S(=O)(=O)c3c(F)c(F)c(F)c(F)c3F)C2)cc1O [Compound 5c]
EMSA IC50 ([10]; STAT3:DNA complexes, hSIE probe, 30 min preincubation at room temperature): loss of activity

SMILES: O=C(O)c1cc(F)c(N(Cc2ccc(C3CCCCC3)cc2)C(=O)[C@H]2CCN2S(=O)(=O)c2c(F)c(F)c(F)c(F)c2F)cc1O [Compound 5i]
effect on DNA-binding activity of STAT5:STAT5 homodimers [1]: minimal effect
effect on DNA-binding activity of STAT1:STAT1 homodimers [2]: minimal effect

SMILES: CN(CC(=O)N(Cc1ccc(C2CCCCC2)cc1)c1ccc(C(=O)O)cc1)S(=O)(=O)c1c(F)c(F)c(F)c(F)c1F [SH4-54]
cellular activities of parent lead compounds [12]: 4.5 µM

SMILES: O=C(O)c1ccc(N(Cc2ccc(C3CCOCC3)nc2)C(=O)[C@H]2CCN2S(=O)(=O)c2c(F)c(F)c(F)c(F)c2F)cc1O [Compound 5n]
effect on DNA-binding activity of STAT5:STAT5 homodimers [1]: minimal effect
effect on DNA-binding activity of STAT1:STAT1 homodimers [2]: minimal effect

SMILES: CN(CC(=O)N(Cc1ccc(C2CCCCC2)cc1)c1ccc(C(=O)O)c(O)c1)S(=O)(=O)c1c(F)c(F)c(F)c(F)c1F [BP-1-102]
cellular activities of parent lead compounds [12]: 10 to 20 µM

SMILES: COC(=O)c1ccc(N(Cc2cnc(C3CCCCC3)cn2)C(=O)[C@H]2CCN2S(=O)(=O)c2c(F)c(F)c(F)c(F)c2F)cc1O [Compound 7f]
inhibition of colony formation ([4]; 0.5 μM): minimal to moderate inhibition of colony formation
inhibition of colony formation ([4]; 1 μM): significant inhibition
viability, anchorage-dependent and independent growth, and colony formation [5]: strongly inhibited

The next lines start with results.

effect on DNA-binding activity of STAT5:STAT5 homodimers [1]: minimal effect
effect on DNA-binding activity of STAT1:STAT1 homodimers [2]: minimal effect
SMILES: O=C(NO)c1ccc(N(Cc2ccc(C3CCCCC3)cc2)C(=O)[C@H]2CCN2S(=O)(=O)c2c(F)c(F)c(F)c(F)c2F)c(F)c1 [Compound 8f]

effect on DNA-binding activity of STAT5:STAT5 homodimers [1]: minimal effect
SMILES: O=C1NC(=O)c2cc(N(Cc3ccc(C4CCCCC4)cn3)C(=O)[C@H]3CCN3S(=O)(=O)c3c(F)c(F)c(F)c(F)c3F)ccc21 [Compound 9k]
cell growth MCF-7, trypan blue exclusion [3]: no effect
inhibition of colony formation ([4]; 0.5 μM): minimal to moderate inhibition of colony formation
inhibition of colony formation ([4]; 1 μM): significant inhibition
viability, anchorage-dependent and independent growth, and colony formation [5]: strongly inhibited
pY705STAT3 in breast cancer cells [6]: inhibited pY705STAT3 in dose- and time-dependent manner; also recorded: bounced back by 24 h
earliest time of inhibition of STAT3 DNA-binding activity in cells [7]: 5 min
constitutive STAT3 DNA-binding activity in cells [7]: inhibited to variable degrees
cell growth MDA-MB-231, trypan blue exclusion [8]: strongly inhibited cell growth

EC50 [9]: > 10 µM
SMILES: O=C([C@H]1CCN1S(=O)(=O)c1c(F)c(F)c(F)c(F)c1F)N(Cc1ccc(C2CCCCC2)cc1)c1ccc(-c2nnn[nH]2)cc1 [Compound 6e]
activity against breast cancer cells [5]: weak cellular activity

effect on DNA-binding activity of STAT5:STAT5 homodimers [1]: minimal effect
SMILES: CNC(=O)c1ccc(N(Cc2ccc(C3CCCCC3)cn2)C(=O)[C@H]2CCN2S(=O)(=O)c2c(F)c(F)c(F)c(F)c2F)cc1O [Compound 8q]
cell growth MCF-7, trypan blue exclusion [3]: no effect
inhibition of colony formation ([4]; 1 μM): does not show any inhibitory effect
pY705STAT3 in breast cancer cells [6]: inhibited pY705STAT3 in dose- and time-dependent manner
earliest time of inhibition of STAT3 DNA-binding activity in cells [7]: 360 min
constitutive STAT3 DNA-binding activity in cells [7]: inhibited to variable degrees
cell growth MDA-MB-231, trypan blue exclusion [8]: good activity

effect on DNA-binding activity of STAT5:STAT5 homodimers [1]: minimal effect
effect on DNA-binding activity of STAT1:STAT1 homodimers [2]: minimal effect
SMILES: O=C(NO)c1ccc(N(Cc2ccc(C3CCCCC3)cc2)C(=O)[C@H]2CCN2S(=O)(=O)c2c(F)c(F)c(F)c(F)c2F)cc1O [Compound 8d]

effect on DNA-binding activity of STAT5:STAT5 homodimers [1]: minimal effect
effect on DNA-binding activity of STAT1:STAT1 homodimers [2]: minimal effect
EC50 [14]: 2.5 µM
SMILES: COC(=O)c1ccc(N(Cc2ccc(C3CCCCC3)cc2)C(=O)[C@H]2CCN2S(=O)(=O)c2c(F)c(F)c(F)c(F)c2F)cc1O [Compound 7a]
EC50 [11]: 4.3 µM

effect on DNA-binding activity of STAT5:STAT5 homodimers [1]: minimal effect
effect on DNA-binding activity of STAT1:STAT1 homodimers [2]: minimal effect
SMILES: COC(=O)c1ccc(N(Cc2ccc(C3CCCCC3)cc2)C(=O)[C@H]2CCN2S(=O)(=O)c2c(F)c(F)c(F)c(F)c2F)c(F)c1 [Compound 7b]
EC50 [11]: 6 µM

— PMC7816766 (Journal of Medicinal Chemistry, 2020)
